Results from ChEMBL document CHEMBL3525945, “Metabolic switching of BILR 355 in the presence of ritonavir. II. Uncovering novel contributions by gut bacteria and aldehyde oxidase” (Drug Metab Dispos, 2012).

Assays:
Type in all cases: ADME
Cytochrome P450 2C9 = Cytochrome P450 2C9 (Homo sapiens, UniProt P11712); experiment: Activity at recombinant CYP2C9 (unknown origin) expressed in baculovirus-infected insect cells assessed as enzyme-mediated drug depletion at 1 to 10 uM by LC-MS/MS analysis in presence of NADPH
How it was run: (§1)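 BILR 402 (1 or 10 μM) with baculovirus/insect-cell recombinant CYPs, levels scaled to average liver content (1A2 2, 2A6 1, 2B6 0.1, 2C9 1.5, 2C19 1.5, 2D6 0.3, 3A4 5 pmol/mL). Buffer 0.1 M potassium phosphate, 5 mM MgCl2, pH 7.4; 2.5 mM NADPH; 37 °C. Non-transfected insect microsomes served as controls. Aliquots taken 0.5–30 min and acetonitrile-quenched; depletion measured by LC-MS/MS with isotope-labelled internal standard.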

Cytochrome P450 2A6 = target: T1, Cytochrome P450 2A6 (Homo sapiens, UniProt P11509); experiment: Activity at recombinant CYP2A6 (unknown origin) expressed in baculovirus-infected insect cells assessed as enzyme-mediated drug depletion at 1 to 10 uM by LC-MS/MS analysis in presence of NADPH; how it was run: as §1
T1 sequence (P11509 whole entry): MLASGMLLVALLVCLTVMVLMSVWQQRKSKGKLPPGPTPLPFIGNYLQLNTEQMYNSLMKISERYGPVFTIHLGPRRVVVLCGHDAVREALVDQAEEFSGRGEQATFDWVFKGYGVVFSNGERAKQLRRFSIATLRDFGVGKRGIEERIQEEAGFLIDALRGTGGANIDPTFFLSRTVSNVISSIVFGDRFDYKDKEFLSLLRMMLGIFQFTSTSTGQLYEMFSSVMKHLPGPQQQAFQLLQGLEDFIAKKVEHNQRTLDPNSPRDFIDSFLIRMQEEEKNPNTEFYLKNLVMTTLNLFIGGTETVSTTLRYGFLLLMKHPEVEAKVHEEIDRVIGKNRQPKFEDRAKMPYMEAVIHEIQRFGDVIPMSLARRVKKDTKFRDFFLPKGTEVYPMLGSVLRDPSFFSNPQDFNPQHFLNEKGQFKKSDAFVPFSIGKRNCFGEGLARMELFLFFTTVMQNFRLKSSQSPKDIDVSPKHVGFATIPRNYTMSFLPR

Cytochrome P450 2C19 = Cytochrome P450 2C19 (Homo sapiens, UniProt P33261); experiment: Activity at recombinant CYP2C19 (unknown origin) expressed in baculovirus-infected insect cells assessed as enzyme-mediated drug depletion at 1 to 10 uM by LC-MS/MS analysis in presence of NADPH; how it was run: as §1

Measured: Drug metabolism

Chain of Cytochrome P450 2C9 (P11712 whole entry): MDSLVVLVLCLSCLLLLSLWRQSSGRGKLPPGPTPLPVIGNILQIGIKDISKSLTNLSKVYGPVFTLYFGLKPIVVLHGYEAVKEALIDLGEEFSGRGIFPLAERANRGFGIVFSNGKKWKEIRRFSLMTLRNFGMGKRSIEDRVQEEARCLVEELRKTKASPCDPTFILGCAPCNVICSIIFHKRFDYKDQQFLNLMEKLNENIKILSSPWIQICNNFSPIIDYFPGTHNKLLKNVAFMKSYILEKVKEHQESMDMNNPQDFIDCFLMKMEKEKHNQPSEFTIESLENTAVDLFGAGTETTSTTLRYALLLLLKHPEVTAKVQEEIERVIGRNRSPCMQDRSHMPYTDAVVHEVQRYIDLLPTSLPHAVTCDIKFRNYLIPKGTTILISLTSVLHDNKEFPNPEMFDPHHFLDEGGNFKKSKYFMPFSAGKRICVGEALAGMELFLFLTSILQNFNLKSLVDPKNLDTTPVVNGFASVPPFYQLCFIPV
Chain of Cytochrome P450 2C19 (P33261 whole entry): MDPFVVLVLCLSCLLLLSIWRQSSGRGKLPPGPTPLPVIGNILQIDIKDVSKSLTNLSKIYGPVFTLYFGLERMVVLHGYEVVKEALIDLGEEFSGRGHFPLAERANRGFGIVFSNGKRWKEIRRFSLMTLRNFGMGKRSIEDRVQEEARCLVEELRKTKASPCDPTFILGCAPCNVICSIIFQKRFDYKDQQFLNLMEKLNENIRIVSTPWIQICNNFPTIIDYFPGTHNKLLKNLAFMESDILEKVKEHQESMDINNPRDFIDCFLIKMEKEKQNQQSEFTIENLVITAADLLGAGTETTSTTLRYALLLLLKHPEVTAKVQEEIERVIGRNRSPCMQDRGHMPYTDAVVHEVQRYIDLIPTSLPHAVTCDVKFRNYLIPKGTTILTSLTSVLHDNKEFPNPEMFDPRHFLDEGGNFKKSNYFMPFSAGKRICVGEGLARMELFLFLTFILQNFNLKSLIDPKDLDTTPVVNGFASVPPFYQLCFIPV

CCN1c2ncc(CCOc3ccnc4ccccc34)cc2C(=O)N(C)c2cccnc21
metabolite_not_detected: Cytochrome P450 2C9 | Cytochrome P450 2A6 | Cytochrome P450 2C19
